≈ marks a conversion by molar mass, not a printed value.
Experiments:
[1] = Selectivity index, ratio of IC50 for mouse RAW264.7 cells to MIC for Staphylococcus epidermidis ATCC12228; assay type: toxicity; conditions: read-out: Selectivity Index
In short: (§1)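 SI = IC50 in mouse RAW 264.7 macrophages divided by broth-dilution MIC. For cytotoxicity, cells in DMEM/10% FBS/2 mM L-glutamine were seeded at 10,000/well for 12 h. They were then dosed across a concentration gradient in 1% FBS medium with DMSO below 0.1% for 72 h. Read-out was MTT, absorbance 562 nm, 4 wells × at least 3 runs.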

[2] = test system: Staphylococcus aureus; test: Antibacterial activity against methicillin-resistant Staphylococcus aureus ATCC52056 assessed as bacterial growth inhibition after 24 hrs by broth dilution method; assay type: functional; conditions: ATCC52056, 24 h
[3] = test system: Staphylococcus aureus; test: Antibacterial activity against methicillin-resistant Staphylococcus aureus ATCC513045 assessed as bacterial growth inhibition after 24 hrs by broth dilution method; assay type: functional; conditions: ATCC513045, 24 h
[4] = Selectivity index, ratio of IC50 for mouse RAW264.7 cells to MIC for methicillin-resistant Staphylococcus aureus ATCC515992; assay type: toxicity; in short: as §1
[5] = Cytotoxicity against mouse RAW264.7 cells assessed as cell viability at 8 ug/ml after 72 hrs by MTT assay; assay type: cell-based; conditions: read-out: Activity
In short: (§2)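 Mouse RAW 264.7 macrophages grown in DMEM with 10% FBS, 2 mM L-glutamine and penicillin/streptomycin at 37 °C, 5% CO2. Seeded at 10,000 cells/well for 12 h. Compound diluted 1000× from DMSO stock into 1% FBS medium (DMSO under 0.1%), over a concentration gradient, 72 h exposure. MTT formazan dissolved in DMSO for 45 min, absorbance read at 562 nm. Quadruplicate wells, at least three runs (N = 12).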

[6] = Selectivity index, ratio of IC50 for mouse RAW264.7 cells to MIC for methicillin-resistant Staphylococcus aureus ATCC62202; assay type: toxicity; conditions: read-out: Selectivity Index; in short: as §1
[7] = Selectivity index, ratio of IC50 for mouse RAW264.7 cells to MIC for methicillin-resistant Staphylococcus aureus ATCC523512; assay type: toxicity; conditions: read-out: Selectivity Index; in short: as §1
[8] = test system: Staphylococcus aureus; test: Antibacterial activity against methicillin-resistant Staphylococcus aureus ATCC510019 assessed as bacterial growth inhibition after 24 hrs by broth dilution method; assay type: functional; conditions: ATCC510019, 24 h
[9] = test system: RAW264.7; test: Cytotoxicity against mouse RAW264.7 cells assessed as inhibition of cell viability after 72 hrs by MTT assay; assay type: cell-based; conditions: RAW264.7, 72 h; in short: as §2
[10] = Selectivity index, ratio of IC50 for mouse RAW264.7 cells to MIC for methicillin-resistant Staphylococcus aureus ATCC43300; assay type: toxicity; conditions: read-out: Selectivity Index; in short: as §1
[11] = test system: Bacillus subtilis; test: Antibacterial activity against Bacillus subtilis ATCC6633 assessed as bacterial growth inhibition after 24 hrs by broth dilution method; assay type: functional; conditions: ATCC6633, 24 h
[12] = Selectivity index, ratio of IC50 for mouse RAW264.7 cells to MIC for methicillin-resistant Staphylococcus aureus ATCC513045; assay type: toxicity; conditions: read-out: Selectivity Index; in short: as §1
[13] = Selectivity index, ratio of IC50 for mouse RAW264.7 cells to MIC for Staphylococcus aureus ATCC25923; assay type: toxicity; conditions: read-out: Selectivity Index; in short: as §1
[14] = test system: Staphylococcus epidermidis; test: Antibacterial activity against Staphylococcus epidermidis ATCC12228 assessed as bacterial growth inhibition after 24 hrs by broth dilution method; assay type: functional; conditions: ATCC12228, 24 h
[15] = test system: Staphylococcus aureus; test: Antibacterial activity against methicillin-resistant Staphylococcus aureus ATCC43300 assessed as bacterial growth inhibition after 24 hrs by broth dilution method; assay type: functional; conditions: ATCC43300, 24 h
[16] = test system: Pseudomonas aeruginosa; test: Antibacterial activity against Pseudomonas aeruginosa ATCC2785 assessed as bacterial growth inhibition after 24 hrs by broth dilution method; assay type: functional; conditions: ATCC2785, 24 h
[17] = test system: Staphylococcus aureus; test: Antibacterial activity against methicillin-resistant Staphylococcus aureus ATCC523512 assessed as bacterial growth inhibition after 24 hrs by broth dilution method; assay type: functional; conditions: ATCC523512, 24 h
[18] = test system: Staphylococcus aureus; test: Antibacterial activity against methicillin-resistant Staphylococcus aureus ATCC62202 assessed as bacterial growth inhibition after 24 hrs by broth dilution method; assay type: functional; conditions: ATCC62202, 24 h
[19] = Selectivity index, ratio of IC50 for mouse RAW264.7 cells to MIC for Bacillus subtilis ATCC6633; assay type: toxicity; conditions: read-out: Selectivity Index; in short: as §1
[20] = test system: Staphylococcus aureus; test: Antibacterial activity against methicillin-resistant Staphylococcus aureus ATCC51033 assessed as bacterial growth inhibition after 24 hrs by broth dilution method; assay type: functional; conditions: ATCC51033, 24 h
[21] = test system: Staphylococcus epidermidis; test: Ratio of norfloxacin MIC to compound MIC for Staphylococcus epidermidis ATCC12228 after 24 hrs by broth dilution method; assay type: functional
[22] = Selectivity index, ratio of IC50 for mouse RAW264.7 cells to MIC for methicillin-resistant Staphylococcus aureus ATCC510019; assay type: toxicity; conditions: read-out: Selectivity Index; in short: as §1
[23] = test system: Staphylococcus aureus; test: Antibacterial activity against methicillin-resistant Staphylococcus aureus ATCC515992 assessed as bacterial growth inhibition after 24 hrs by broth dilution method; assay type: functional; conditions: ATCC515992, 24 h
[24] = test system: Staphylococcus aureus; test: Ratio of penicillin MIC to compound MIC for Staphylococcus aureus ATCC25923 after 24 hrs by broth dilution method; assay type: functional
[25] = test system: Staphylococcus aureus; test: Antibacterial activity against Staphylococcus aureus ATCC25923 assessed as bacterial growth inhibition after 24 hrs by broth dilution method; assay type: functional; conditions: ATCC25923, 24 h
[26] = Selectivity index, ratio of IC50 for mouse RAW264.7 cells to MIC for methicillin-resistant Staphylococcus aureus ATCC51033; assay type: toxicity; conditions: read-out: Selectivity Index; in short: as §1
[27] = Selectivity index, ratio of IC50 for mouse RAW264.7 cells to MIC for methicillin-resistant Staphylococcus aureus ATCC425055; assay type: toxicity; conditions: read-out: Selectivity Index; in short: as §1
[28] = test system: Staphylococcus aureus; test: Antibacterial activity against methicillin-resistant Staphylococcus aureus ATCC425055 assessed as bacterial growth inhibition after 24 hrs by broth dilution method; assay type: functional; conditions: ATCC425055, 24 h
[29] = test system: Escherichia coli; test: Antibacterial activity against Escherichia coli ATCC25922 assessed as bacterial growth inhibition after 24 hrs by broth dilution method; assay type: functional; conditions: ATCC25922, 24 h
[30] = test system: Proteus vulgaris; test: Antibacterial activity against Proteus vulgaris ATCC49101 assessed as bacterial growth inhibition after 24 hrs by broth dilution method; assay type: functional; conditions: ATCC49101, 24 h
[31] = Selectivity index, ratio of IC50 for mouse RAW264.7 cells to MIC for methicillin-resistant Staphylococcus aureus ATCC52056; assay type: toxicity; conditions: read-out: Selectivity Index; in short: as §1
[32] = test system: Bacillus subtilis; test: Ratio of norfloxacin MIC to compound MIC for Bacillus subtilis ATCC6633 after 24 hrs by broth dilution method; assay type: functional
[33] = test system: Staphylococcus epidermidis; test: Ratio of penicillin MIC to compound MIC for Staphylococcus epidermidis ATCC12228 after 24 hrs by broth dilution method; assay type: functional
In short: (§3)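 MICs came from broth double dilution from 256 µg/mL in 5×10^5 cells/mL culture, 37 °C, 24 h, read visually as the lowest concentration without turbidity. The ratio is the reference antibiotic's MIC over the compound's MIC.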

[34] = test system: Staphylococcus aureus; test: Ratio of norfloxacin MIC to compound MIC for Staphylococcus aureus ATCC25923 after 24 hrs by broth dilution method; assay type: functional; in short: as §3

## COc1cc(/C=C/c2cccc(F)c2)c(C(=O)O)c(O)c1CC=C(C)C
[1]
  selectivity ratio: 5.04
[2]
  MIC: 0.5 µg/mL (≈ 1.4 µM)
[3]
  MIC: 2 µg/mL (≈ 5.61 µM)
[4]
  selectivity ratio: 20.2
[5]
  viability at 72 h, 8 ug/ml: 91.7%
[6]
  selectivity ratio: 5.04
[7]
  selectivity ratio: 5.04
[8]
  MIC: 1 µg/mL (≈ 2.81 µM)
[9]
  IC50: 20.2 µg/mL (≈ 56.6 µM)
[10]
  selectivity ratio: 5.04
[11]
  MIC: 0.5 µg/mL (≈ 1.4 µM)
[12]
  selectivity ratio: 5.04
[13]
  selectivity ratio: 5.04
[14]
  MIC: 2 µg/mL (≈ 5.61 µM)
[15]
  MIC: 1 µg/mL (≈ 2.81 µM)
[16]
  MIC: > 64 µg/mL
[17]
  MIC: 2 µg/mL (≈ 5.61 µM)
[18]
  MIC: 0.5 µg/mL (≈ 1.4 µM)
[19]
  selectivity ratio: 5.04
[20]
  MIC: 1 µg/mL (≈ 2.81 µM)
[21]
  Ratio: 8
[22]
  selectivity ratio: 20.2
[23]
  MIC: 1 µg/mL (≈ 2.81 µM)
[24]
  Ratio: 64
[25]
  MIC: 4 µg/mL (≈ 11.2 µM)
[26]
  selectivity ratio: 5.04
[27]
  selectivity ratio: 5.04
[28]
  MIC: 2 µg/mL (≈ 5.61 µM)
[29]
  MIC: > 128 µg/mL
[30]
  MIC: > 64 µg/mL
[31]
  selectivity ratio: 40.3

## COc1cc(/C=C/c2ccccc2F)c(C(=O)O)c(O)c1CC=C(C)C
[1]
  selectivity ratio: 6.17
[2]
  MIC: 2 µg/mL (≈ 5.61 µM)
[3]
  MIC: 2 µg/mL (≈ 5.61 µM)
[4]
  selectivity ratio: 12.3
[5]
  viability at 72 h, 8 ug/ml: 92.7%
[6]
  selectivity ratio: 6.17
[7]
  selectivity ratio: 6.17
[8]
  MIC: 2 µg/mL (≈ 5.61 µM)
[9]
  IC50: 24.7 µg/mL (≈ 69.3 µM)
[10]
  selectivity ratio: 6.17
[11]
  MIC: 0.5 µg/mL (≈ 1.4 µM)
[12]
  selectivity ratio: 6.17
[13]
  selectivity ratio: 6.17
[14]
  MIC: 1 µg/mL (≈ 2.81 µM)
[15]
  MIC: 1 µg/mL (≈ 2.81 µM)
[16]
  MIC: > 64 µg/mL
[17]
  MIC: 2 µg/mL (≈ 5.61 µM)
[18]
  MIC: 0.5 µg/mL (≈ 1.4 µM)
[19]
  selectivity ratio: 6.17
[20]
  MIC: 1 µg/mL (≈ 2.81 µM)
[21]
  Ratio: 8
[22]
  selectivity ratio: 12.3
[23]
  MIC: 2 µg/mL (≈ 5.61 µM)
[24]
  Ratio: 64
[25]
  MIC: 4 µg/mL (≈ 11.2 µM)
[26]
  selectivity ratio: 6.17
[27]
  selectivity ratio: 6.17
[28]
  MIC: 0.5 µg/mL (≈ 1.4 µM)
[29]
  MIC: 64 µg/mL (≈ 180 µM)
[30]
  MIC: > 64 µg/mL
[31]
  selectivity ratio: 12.3

## COc1cc(/C=C/c2ccc(F)cc2F)c(C(=O)O)c(O)c1CC=C(C)C
[2]
  MIC: 2 µg/mL (≈ 5.34 µM)
[3]
  MIC: 2 µg/mL (≈ 5.34 µM)
[4]
  selectivity ratio: 46.5
[5]
  viability at 72 h, 8 ug/ml: 94.4%
[6]
  selectivity ratio: 46.5
[8]
  MIC: 2 µg/mL (≈ 5.34 µM)
[9]
  IC50: 46.5 µg/mL (≈ 124 µM)
[11]
  MIC: 2 µg/mL (≈ 5.34 µM)
[13]
  selectivity ratio: 46.5
[14]
  MIC: 0.5 µg/mL (≈ 1.34 µM)
[15]
  MIC: 2 µg/mL (≈ 5.34 µM)
[16]
  MIC: > 64 µg/mL
[17]
  MIC: 2 µg/mL (≈ 5.34 µM)
[18]
  MIC: 1 µg/mL (≈ 2.67 µM)
[20]
  MIC: 1 µg/mL (≈ 2.67 µM)
[22]
  selectivity ratio: 23.3
[23]
  MIC: 1 µg/mL (≈ 2.67 µM)
[24]
  Ratio: 64
[25]
  MIC: 1 µg/mL (≈ 2.67 µM)
[26]
  selectivity ratio: 46.5
[32]
  Ratio: 8
[28]
  MIC: 0.5 µg/mL (≈ 1.34 µM)
[29]
  MIC: > 128 µg/mL
[30]
  MIC: > 64 µg/mL
[31]
  selectivity ratio: 23.3

## COc1cc(/C=C/c2ccc(C(F)(F)F)cc2)c(C(=O)O)c(O)c1CC=C(C)C
[1]
  selectivity ratio: 12.9
[2]
  MIC: 4 µg/mL (≈ 9.84 µM)
[3]
  MIC: 8 µg/mL (≈ 19.7 µM)
[33]
  Ratio: 64
[4]
  selectivity ratio: 51.4
[5]
  viability at 72 h, 8 ug/ml: 90.6%
[6]
  selectivity ratio: 12.9
[7]
  selectivity ratio: 12.9
[8]
  MIC: 2 µg/mL (≈ 4.92 µM)
[9]
  IC50: 25.7 µg/mL (≈ 63.3 µM)
[10]
  selectivity ratio: 12.9
[11]
  MIC: 1 µg/mL (≈ 2.46 µM)
[12]
  selectivity ratio: 12.9
[13]
  selectivity ratio: 12.9
[14]
  MIC: 2 µg/mL (≈ 4.92 µM)
[15]
  MIC: 2 µg/mL (≈ 4.92 µM)
[16]
  MIC: > 64 µg/mL
[17]
  MIC: 0.5 µg/mL (≈ 1.23 µM)
[18]
  MIC: 0.5 µg/mL (≈ 1.23 µM)
[19]
  selectivity ratio: 12.9
[20]
  MIC: 1 µg/mL (≈ 2.46 µM)
[22]
  selectivity ratio: 12.9
[23]
  MIC: 0.5 µg/mL (≈ 1.23 µM)
[24]
  Ratio: 1
[25]
  MIC: 2 µg/mL (≈ 4.92 µM)
[26]
  selectivity ratio: 12.9
[27]
  selectivity ratio: 12.9
[28]
  MIC: 0.5 µg/mL (≈ 1.23 µM)
[29]
  MIC: > 128 µg/mL
[30]
  MIC: > 64 µg/mL
[34]
  Ratio: 8
[31]
  selectivity ratio: 6.43

Source: ChEMBL document CHEMBL3596195, “Novel cajaninstilbene acid derivatives as antibacterial agents” (Eur J Med Chem, 2015)
